Apaf-1 inh – blocks human Apaf-1 apoptosome activity; reconstituted apoptosome caspase-3 activity, DEVD-Rh110 fluorescence; O14727; 0.71% of 330,000 active; AID 489030; inhibition, % at 20 µM; active = inhibition of at least 40% at 20 µM;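 note: plate controls were DMSO wells for no effect and DEVD-CHO caspase inhibitor wells for full effect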
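Material: cell-free apoptosome with Apaf-1, procaspase-3 and caspase-9; Buffer or medium: Hepes pH 7.5 with detergent and BSA; Reagent: cytochrome c trigger plus (Z-DEVD)2-Rh110 caspase-3 substrate; Times: compound with Apaf-1, dATP, procaspase-3 30 min, then 50 min reaction, room temperature; Technique: Rh110 fluorescence intensity.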
PAFAH1B2 FP inh – PAFAH1B2 (human) inhibition | P68402 | recombinant PAFAH1B2, FP-rhodamine activity probe, fluorescence polarization | inhibition, % at 3.39 µM | 1.2% of 340,000 active | AID 492953;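 active = inhibition above the mean of all tested compounds plus 3 SD, cut at about 24% in these data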;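 note: 0% = enzyme with DMSO and 100% = wells lacking PAFAH1B2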
Target sequence (P68402 whole entry, looked up): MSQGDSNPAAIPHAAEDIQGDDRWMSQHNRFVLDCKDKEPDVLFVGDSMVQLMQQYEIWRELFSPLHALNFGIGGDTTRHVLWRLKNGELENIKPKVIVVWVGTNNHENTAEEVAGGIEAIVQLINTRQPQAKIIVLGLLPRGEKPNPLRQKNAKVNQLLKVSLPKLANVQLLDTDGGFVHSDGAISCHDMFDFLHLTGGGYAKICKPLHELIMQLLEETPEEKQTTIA
pPAFAH inh – inhibitors of human plasma PAF acetylhydrolase (pPAFAH); inhibition, % at 3.39 µM; 1.5% of 330,000 active; recombinant pPAFAH, FP-rhodamine probe fluorescence polarization; Q13093; AID 463082;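 active = inhibition above the mean inhibition across the screen plus 3 SD, cut at about 25% in these data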;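 note: inhibitors block binding of the rhodamine activity-based probe so polarization drops; 0% = enzyme with DMSO and 100% = wells lacking pPAFAH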
PREPL inhibitor – human PREPL enzyme inhibition; Q4J6C6; recombinant PREPL, fluorescence polarization activity-based probe; inhibition, % at 5.96 µM; 0.68% of 320,000 active; AID 2751; in the data active = inhibition above about 43%;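 note: 0% = enzyme with DMSO and 100% = wells lacking enzyme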
PAFAH2 FP inh – PAFAH2 (human) inhibition; Q99487; recombinant PAFAH2, FP-rhodamine activity probe, fluorescence polarization; inhibition, % at 3.39 µM; 0.99% of 340,000 active;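 active = inhibition above the mean over all tested compounds plus 3 SD, cut at about 30% in these data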;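 note: inhibitors block probe labeling of enzyme so polarization drops; 0% = enzyme with DMSO and 100% = wells lacking PAFAH2 protein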
PAFAH1B3 FP inh – blocks human PAF acetylhydrolase 1B catalytic subunit 3. recombinant PAFAH1B3, FP-rhodamine probe, fluorescence polarization. AID 492972. inhibition, % at 3.39 µM. Q15102. 0.28% of 340,000 active;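 active = inhibition above the screen-wide average of all tested compounds plus 3 SD, cut at about 25% in these data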;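 note: 0% = enzyme with DMSO only and 100% = wells lacking PAFAH1B3 protein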
Target sequence (Q15102 whole entry, looked up): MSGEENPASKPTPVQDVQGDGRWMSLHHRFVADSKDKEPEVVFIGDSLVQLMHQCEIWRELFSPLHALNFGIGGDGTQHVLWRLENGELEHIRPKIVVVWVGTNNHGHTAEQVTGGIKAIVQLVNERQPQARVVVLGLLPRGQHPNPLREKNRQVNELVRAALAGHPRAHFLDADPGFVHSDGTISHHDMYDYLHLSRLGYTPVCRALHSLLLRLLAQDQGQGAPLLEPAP
Apaf-1 inh conf2 – Apaf-1 inhibition, single-dose confirmed. shares compounds with Apaf-1 inh. reconstituted apoptosome, caspase-3 DEVD-Rh110 fluorescence. inhibition, % at 20 µM. 25% of 1,800 active;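 active = mean inhibition of at least 40% at 20 µM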;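 note: plate controls were DMSO wells for no effect and DEVD-CHO caspase inhibitor control wells for full effect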
Rh110 quench – counter-screen for Apaf-1 inhibitors: fluorescence interference | 1,800 tested, under 10 active | shares compounds with Apaf-1 inh | activation (fluorescence interference), % at 20 µM | Rh110 fluorescence interference, quenched caspase reaction;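 active = signal rise of 40% or more at 20 µM, treated as a fluorescence artifact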
Apaf1 inh interf – Apaf-1 inhibitor counter-screen fluorescence artifact. fluorescence interference counterscreen, Apaf-1 assay format. shares compounds with Apaf-1 inh. IC50, µM. 460 tested, under 10 active; call rule not given here
* = called active by the depositor; . = not tested or not shown; ! = a repeat was not active. Most compounds without a hit are left out; they make up all but 3.5% or so of the library.

SMILES | Apaf-1 inh | PAFAH1B2 FP inh | pPAFAH inh | PREPL inhibitor | PAFAH2 FP inh | PAFAH1B3 FP inh | Apaf-1 inh conf2 | Rh110 quench | others
CCc1ccc(S(=O)(=O)ON2C(=O)c3ccccc3C2=O)cc1 | -0.4 | 7.5 | . | . | 14.3 | 17.8 | . | .
N#Cc1ccsc1NC(=O)c1ccc(Cl)c([N+](=O)[O-])c1 | 47.9* | 6.2 | 14.6 | 23.4 | 3.0 | 1.8 | 6.3 | -3.5
CC(=O)Nc1ccc(S(=O)(=O)N2CCN(Cc3cccs3)CC2)cc1 | -5.3 | 6.3 | 3.8 | -1.0 | 4.2 | 4.4 | . | .
O=C1NC(=S)N/C1=C/c1cc2c(cc1[N+](=O)[O-])OCO2 | 88.0* | 14.1 | 4.1 | 1.5 | 10.6 | 19.9 | 81.3* | 0.6 | Apaf1 inh interf=>100
COc1ccc(CC(=O)N(C)CC(=O)Nc2ccccc2Cl)cc1S(=O)(=O)N1CCOCC1 | 59.5* | 1.5 | -2.7 | 4.2 | -1.0 | -4.8 | 33.2 | -4.2
Cc1ccc2c(C)c(C(=O)NCCN3CCCC(O)C3)oc2c1C (centres undefined) | -0.8 | 0.2 | 5.2 | -5.2 | -9.3 | 5.4 | . | .
CC(=O)c1ccc(NS(=O)(=O)c2ccc3c(c2)N(C)CCO3)cc1 | 10.0 | 4.8 | -1.1 | 9.1 | 1.9 | -0.3 | . | .
CC(C(=O)c1ccc(-c2ccccc2)cc1)[n+]1cccc(NC(=O)c2ccccc2)c1 (centres undefined) | 17.8 | -0.7 | -0.8 | -23.6 | 5.7 | 6.2 | . | .
CC(C)(C)OC(=O)NCCCCCNC(=O)c1nc[nH]c1C(=O)NCCCCCNC(=O)OC(C)(C)C | -50.0 | 5.5 | 5.0 | 20.4 | -3.7 | 7.9 | . | .
O=C1Cc2ccccc2C(=O)N1CCc1ccccc1 | 79.0* | 4.2 | 13.8 | 5.5 | 5.4 | 6.6 | 94.9* | 5.4 | Apaf1 inh interf=>100
COc1ccc(C(=O)N(Cc2ccccc2)c2cccc(C)c2)cc1S(=O)(=O)N1CCOCC1 | 45.2* | -3.1 | -2.4 | 11.7 | -3.4 | 1.9 | 34.6 | 4.4
Fc1ccc(NC(=S)Nc2cccc3cnccc23)cc1 | 95.1* | 1.2 | 2.7 | 6.0 | 0.8 | 4.5 | 20.9 | -0.3
CCCc1cc(=O)oc2cc(C)cc(O)c12 | 5.2 | 7.3 | 5.7 | 10.7 | 1.4 | 10.9 | . | .
CCCc1cc(=O)oc2c3c(c4c(c12)OC(C)(C)C=C4)OC(C)C(C)C3O (centres undefined) | 52.7* | 4.0 | 30.6* | 8.7 | 11.6 | -3.6 | 47.1* | 11.5 | Apaf1 inh interf=>100
Cc1cc(C)nc(N2CCCC(CCC(=O)NCc3ccc(F)c(F)c3)C2)n1 (centres undefined) | 8.8 | 4.1 | -0.7 | -3.0 | 9.1 | 8.1 | . | .
NC1=NC(=Nc2cccc(S(N)(=O)=O)c2)c2ccccc21 | -1.5 | 3.3 | 2.5 | -0.1 | -0.9 | 9.8 | . | .
O=C(C[C@@H]1C/C=C\C[C@@H](Cc2ccc(F)cc2)C(=O)OC[C@H]2CCCN2C1=O)NCCO | 2.9 | 8.7 | -1.0 | 29.7 | -0.1 | -2.0 | . | .
COC(=O)c1cccc(C23CC4(C2)[C@H](CN(CC2CCCCC2)[C@@H]4c2ccccc2)C3c2ccccc2)c1 (some centres undefined) | 40.3* | 1.5 | -4.2 | -8.8 | -5.5 | 8.3 | 18.0 | 6.0
CCCCn1c(N)c(N(C)C(=O)c2ccc(OCC3CCCO3)cc2)c(=O)[nH]c1=O (centres undefined) | -2.7 | 6.5 | 0.5 | 6.1 | -5.8 | 6.1 | . | .
COc1cccc(-c2nnc(SC(C(=O)c3c[nH]c4ccccc34)c3ccccc3)n2C)c1 (centres undefined) | 42.9* | -3.3 | -7.2 | -8.2 | -2.0 | 6.7 | 22.1 | 8.2
COc1ccc(S(=O)(=O)NC(C(=O)NCCc2ccccn2)C(C)C)cc1 (centres undefined) | -7.6 | -1.4 | 3.0 | -7.1 | 4.6 | 5.3 | . | .
CN1CCC(=C2c3ccccc3C(O)c3ccccc32)CC1 (centres undefined) | 5.8 | -1.2 | 1.0 | 16.1 | 6.5 | 1.6 | . | .
CS(=O)(=O)c1nc(-c2ccc(Br)cc2)cc(-c2ccccc2)c1C#N | 47.4* | -18.6 | 5.5 | 1.7 | -36.6 | -27.8 | 59.1* | 3.5 | Apaf1 inh interf=>100
C=CCCC(=O)N1CCC(Oc2cccc(C(=O)NCc3ccccn3)c2)CC1 | -6.0 | -4.5 | 0.3 | -7.2 | 0.2 | 3.0 | . | .
CC(C(=O)Nc1ccc(S(=O)(=O)N2CCCC2)cc1)N1CCCC(C(N)=O)C1 (centres undefined) | 2.7 | 1.5 | . | . | 0.6 | 2.6 | . | .
SMILES | Apaf-1 inh | PAFAH1B2 FP inh | pPAFAH inh | PREPL inhibitor | PAFAH2 FP inh | PAFAH1B3 FP inh | Apaf-1 inh conf2 | Rh110 quench | others
O=C(Nc1cc(S(=O)(=O)N2CCOCC2)ccc1OCC(F)(F)F)C1=COCCO1 | 10.6 | 7.0 | -1.3 | 11.5 | 6.3 | 4.5 | . | .
Cc1ccc(C(=O)N/N=C/c2ccc(-c3ccc(Br)cc3[N+](=O)[O-])o2)o1 | 42.1* | 7.1 | 26.4* | 25.1 | 8.8 | 3.5 | 26.9 | -5.4
CC(=O)NC1=NN(c2ccccc2)C(=O)C1 | 15.4 | 0.5 | 13.3 | -1.2 | 5.3 | 2.7 | . | .
C#CCOCCOCCOCCNc1nc(N2CCN(C(=O)C([C@@H](C)O)n3cc([C@@H](N)CCCCN)nn3)CC2)nc(N2CCN(C(=O)[C@H](CCCN=C(N)N)n3cc(C(N)[C@@H](C)CC)nn3)CC2)n1 (some centres undefined) | 46.2* | 0.6 | 2.2 | 24.2 | 0.6 | 8.9 | -2.9 | -3.1
CC(=O)NCCC(=O)N1CCCC(N(C)CCc2ccccc2)C1 (centres undefined) | -2.0 | 1.2 | 1.0 | 4.3 | -8.5 | 5.5 | . | .
CCC(=O)Nc1c(S(=O)(=O)c2ccc(C)cc2)c2nc3ccccc3nc2n1C(C)c1ccccc1 (centres undefined) | 44.4* | -0.5 | 0.7 | 10.8 | 3.3 | -1.3 | 15.4 | 3.9
O=[N+]([O-])c1ccc2cc[nH]c2c1 | . | 0.2 | . | . | 3.6 | 10.4 | . | .
COc1ccc(C(=O)NCC(c2cccs2)N2CCc3ccccc32)cc1OC (centres undefined) | 20.8 | -0.1 | 10.6 | -3.2 | 3.8 | -0.1 | . | .
Cc1ccc(C(=O)NCCONC(=O)c2ccc(C)cc2)cc1 | -1.4 | -2.3 | 0.6 | 0.5 | -4.1 | 3.5 | . | .
CCOCCCn1c(SCC(=O)Nc2cc(C(C)(C)C)nn2-c2ccccc2)nc2ccccc2c1=O | 40.4* | -3.0 | 13.2 | 8.8 | -3.1 | -2.9 | 22.8 | 7.6
CCCCN1C(=O)/C(=C/C=C2\SCCN2C)SC1=S | 22.7 | -1.0 | . | . | 23.3 | 0.4 | . | .
CN(C(=O)COC(=O)C1COc2ccccc2O1)C1(C#N)CCCCC1 (centres undefined) | 4.7 | -0.2 | 1.2 | 5.4 | -1.9 | -2.0 | . | .
CCCCCn1c(NC(=O)c2ccco2)c(S(=O)(=O)c2ccc(C)cc2)c2nc3ccccc3nc21 | 62.8* | 29.9* | 11.3 | 3.5 | 42.5* | 57.4* | 33.6 | 13.4
CCn1c2ccccc2c2nnc(SCC(=O)c3c(N)n(C)c(=O)n(C)c3=O)nc21 | 54.0* | 3.3 | -3.2 | 0.0 | -1.5 | 7.5 | 12.2 | 8.5

Assay outcomes from PubChem BioAssay.
